The results in this text go back to ChEMBL document CHEMBL1133105, “Antimalarial, antitrypanosomal, and antileishmanial activities and cytotoxicity of bis(9-amino-6-chloro-2-methoxyacridines): influence of the linker” (J Med Chem, 2000).

Assay [1] has as its system Leishmania infantum. Description: In Vitro evaluation for the percentage of activity towards Leishmania infantum at 3.13 uM Concentration; Toxic upon mouse primary peritoneal macrophages. The class given is functional, organism-based. The gist of the method:
(§1)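 Starch-stimulated mouse peritoneal macrophages, 30 000/well, infected after 24 h with spleen-derived L. infantum amastigotes (10:1) together with 2-fold drug dilutions (12.5–1.56 µM). Incubated 7 days at 37 °C, 5% CO2. Wright-stained slides scored microscopically as % reduction of total parasite load or of infected macrophages. Uninfected treated cultures judged microscopically for macrophage toxicity.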

Assay [2] concerns Leishmania infantum. Description: Percentage of activity against Leishmania infantum at 6.25 uM; Toxic upon mouse primary peritoneal macrophages. The class given is functional, organism-based. In a few lines: as §1
Assay [3] relates to Leishmania infantum. Description: In Vitro evaluation for the percentage of activity towards Leishmania infantum at 1.56 uM Concentration; Toxic upon mouse primary peritoneal macrophages. The class given is functional, organism-based. In a few lines:
as §1

Assay [4] concerns Leishmania infantum. The experiment in a line: Percentage of activity against Leishmania infantum at 12.5 uM Concentration; Toxic upon mouse primary peritoneal macrophages. The assay is classed as functional, organism-based. The gist of the method: as §1
Assay [5] concerns MRC5. The experiment in a line: Cytotoxicity on MRC-5 cells at 12.5 uM. The assay is classed as functional. The following applies: Homo sapiens. The gist of the method: (§2)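 MRC-5 human diploid embryonic lung cells seeded at 5 000/well, washed after 24 h, then given 2-fold drug dilutions (25, 12.5, 6.25, 3.13 µM) in RPMI + 5% FCS, final DMSO below 0.5%. Incubated 7 days at 37 °C, 5% CO2. MTT colorimetric read-out, scored as % reduction of absorbance at 540 nm versus untreated controls.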

The subject of assay [6] is MRC5. Description: Cytotoxicity on MRC-5 cells at 25 uM. The following applies: Homo sapiens. The assay is classed as functional. The gist of the method:
as §2

The test system of assay [7] is MRC5. The experiment in a line: Cytotoxicity on MRC-5 cells at 3.13 uM. The assay is classed as functional. Particulars: Homo sapiens. The gist of the method: as §2
The subject of assay [8] is MRC5. The experiment in a line: Cytotoxicity on MRC-5 cells at 6.25 uM. The class given is functional. Particulars: Homo sapiens. In a few lines:
as §2

The subject of assay [9] is Plasmodium falciparum. Description: In vitro sensitivity for Plasmodium falciparum FcB1R. The class given is functional, organism-based. In a few lines:
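Asynchronous P. falciparum cultures in human erythrocytes (0.5% parasitemia, 1% haematocrit) exposed to serially diluted drug for 24 h at 37 °C. [3H]hypoxanthine (0.5 µCi/well) then added for a further 24 h. Uptake compared with drug-free controls on the same plate. IC50 taken from the concentration–response curve, averaged over independent experiments. DMSO ≤0.1%.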

Assay [10] has as its system Trypanosoma cruzi. The experiment in a line: Percentage of activity against Trypanosoma cruzi at 1.56 uM. The class given is functional. In a few lines:
(§3)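 Mouse peritoneal macrophages, 30 000/well, infected after 24 h with about 100 000 T. cruzi trypomastigotes per well plus 2-fold drug dilutions (12.5–1.56 µM). Incubated 4 days at 37 °C, 5% CO2. Methanol-fixed, Giemsa-stained and scored microscopically as % reduction of total parasite load (free trypomastigotes plus intracellular amastigotes) versus untreated controls.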

In assay [11] the test system is Trypanosoma cruzi. The experiment in a line: Percentage of activity against Trypanosoma cruzi at 12.5 uM; Toxic upon mouse primary peritoneal macrophages. The assay is classed as functional, organism-based. The gist of the method: as §3
In assay [12] the test system is Trypanosoma cruzi. Description: In Vitro evaluation for the percentage of activity towards Trypanosoma cruzi at 3.13 uM Concentration; Toxic upon mouse primary peritoneal macrophages. The class given is functional, organism-based. In a few lines: as §3
Assay [13] has as its system Trypanosoma cruzi. Description: In Vitro evaluation for the percentage of activity towards Trypanosoma cruzi at 6.25 uM Concentration; Toxic upon mouse primary peritoneal macrophages. The assay is classed as functional, organism-based. The gist of the method: as §3
Assay [14] deals with Trypanosoma brucei. The experiment in a line: In Vitro evaluation for the percentage of activity towards Trypanosoma brucei at 3.13 uM Concentration. The class given is functional. In a few lines: (§4)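 Bloodstream-form T. brucei in HMI-9 medium, 10 000 parasites/well, exposed to 12.5, 6.25, 3.13 and 1.56 µM drug for 4 days. Read-out is % inhibition of parasite multiplication. Macrophage toxicity judged on mouse primary peritoneal macrophages.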

In assay [15] the test system is Trypanosoma brucei. Description: Percentage of activity against Trypanosoma brucei at 6.25 uM. The assay is classed as functional. In a few lines:
as §4

Assay [16] deals with Trypanosoma brucei. The experiment in a line: Percentage of activity against Trypanosoma brucei at 1.56 uM. The class given is functional. The gist of the method: as §4
The test system of assay [17] is Trypanosoma brucei. Description: In Vitro evaluation for the percentage of activity towards Trypanosoma brucei at 12.5 uM Concentration; Toxic upon mouse primary peritoneal macrophages. The class given is functional, organism-based. In a few lines: as §4
Assay [18] deals with Trypanosoma brucei. The experiment in a line: Percentage of activity against Trypanosoma brucei at 3.13 uM. The assay is classed as functional. The gist of the method:
as §4

Assay [19] concerns MRC5. Description: In Vitro cytotoxicity on MRC-5 cells. The assay is classed as functional. The following applies: Homo sapiens. The gist of the method: as §2
The subject of assay [20] is Leishmania infantum. The experiment in a line: In Vitro inhibition concentration against Amastigote form of Leishmania infantum.
The test system of assay [21] is Plasmodium falciparum. The experiment in a line: Inhibition of Plasmodium falciparum 3D7.
Assay [22] has as its system Plasmodium falciparum. Description: Inhibition of Plasmodium falciparum W2.
In assay [23] the test system is Plasmodium falciparum. Description: Inhibition of Plasmodium falciparum FCR3.
The subject of assay [24] is Plasmodium falciparum. The experiment in a line: Inhibition of Plasmodium falciparum F32A.
Assay [25] relates to Trypanosoma cruzi. Description: In Vitro evaluation for the percentage of activity towards Trypanosoma cruzi at 1.56 uM Concentration; Toxic upon mouse primary peritoneal macrophages. The class given is functional. The gist of the method: as §3
The test system of assay [26] is Trypanosoma brucei. Description: Percentage of activity against Trypanosoma brucei at 12.5 uM. The assay is classed as functional. The gist of the method: as §4

The term IC50 denotes the concentration needed to halve the response being measured. Low readings indicate greater potency, high ones weaker potency. Regarding `COc1ccc2nc3cc(Cl)ccc3c(NCCCN(CCCNc3c4ccc(Cl)cc4nc4ccc(OC)cc34)C(=O)CCN(C)C)c2c1`, the Cytotoxicity result in [1], in assay [2], in [3], in assay [4], in [11] and in [12] was “Toxic” each time. The Cytotoxicity result is “Toxic” in assay [13] and 100% in assay [14]. The compound also gave a cytotoxicity at 12.5 µM in [5] of 40%. The cytotoxicity at 25 µM in [6] turned out to be 54%. This compound also showed a cytotoxicity at 3.13 µM in [7] of 30%. In assay [8], this compound yielded a cytotoxicity at 6.25 µM of 39%. The concentration for half-maximal inhibition (IC50) in assay [9] was determined as 39 nM. In [10], this compound displayed a Parasite load reduction of 40%. Also, the “Inhibition of parasite multiplication” value in assay [15] stood at 100%. Besides, in assay [16], the “Percent inhibition of parasite multiplication” value (from here on “Percent inhibition”) came to 100%.

Turning to `COc1ccc2nc3cc(Cl)ccc3c(NCCCN(CCCNc3c4ccc(Cl)cc4nc4ccc(OC)cc34)C(=O)CCN3CCCC3)c2c1`, the Cytotoxicity entry in assay [1], in [2], in [3], in assay [4], in [11] and in [12] was “Toxic” in each case. Moreover, the Cytotoxicity entry in assay [13] and in assay [17] was “Toxic” throughout. In [5], this compound had a cytotoxicity at 12.5 µM of 65%. Also, in assay [6], the cytotoxicity at 25 µM turned out to be 76%. The cytotoxicity at 3.13 µM in assay [7] worked out at 37%. In assay [8], this compound returned a cytotoxicity at 6.25 µM of 39%. This compound showed an IC50 in assay [9] of 91 nM. This compound displayed a Parasite load reduction in assay [10] of 0%. Moreover, the “Inhibition of parasite multiplication” value in assay [15] is 100%. For the same compound, the “Percent inhibition” value in assay [16] came out at 100%. Moreover, the Parasite growth inhibition in assay [18] was determined as 100%.

By CC50 is commonly meant the concentration at which the toxic effect on the cells reaches its halfway point. `C[C@@H]1[C@H](O)[C@@H](C)/C=C/C=C/C=C/C=C/C=C/C=C/C=C/[C@H](O[C@@H]2O[C@H](C)[C@@H](O)[C@H](N)[C@@H]2O)C[C@@H]2O[C@](O)(C[C@@H](O)C[C@@H](O)[C@H](O)CC[C@@H](O)C[C@@H](O)CC(=O)O[C@H]1C)C[C@H](O)[C@H]2C(=O)O` [AMPHOTERICIN B]: the CC50 in [19] turned out to be 25000 nM. The same compound displayed a concentration for half-maximal inhibition (IC50) in assay [20] of 50 nM.

On to `OC(c1cc(C(F)(F)F)nc2c(C(F)(F)F)cccc12)C1CCCCN1` (configuration not stated) [MEFLOQUINE], for which the concentration for half-maximal inhibition (IC50) in assay [21] is 40 nM; in assay [22] it was 30 nM; in assay [23] it was 36 nM; in assay [9], 6.9 nM; in assay [24], 62 nM.

With `COc1ccc2nc3cc(Cl)ccc3c(NCCCCNCCCNc3c4ccc(Cl)cc4nc4ccc(OC)cc34)c2c1`, the Cytotoxicity entry in [1], in assay [2], in assay [3], in assay [4], in assay [25] and in assay [11] was “Toxic” in each case. The Cytotoxicity result in [12] and in assay [13] was “Toxic” throughout. Also, in assay [5], the cytotoxicity at 12.5 µM was 100%. The compound also registered a cytotoxicity at 25 µM in assay [6] of 100%. In assay [7], this compound yielded a cytotoxicity at 3.13 µM of 100%. The same compound had a cytotoxicity at 6.25 µM in [8] of 100%. This compound came in with an IC50 in assay [9] of 61 nM. In addition, the “Inhibition of parasite multiplication” value in assay [15] and in assay [26] was 100% in each case. For the same compound, the “Percent inhibition” value in assay [16] turned out to be 100%. The compound also displayed a Parasite growth inhibition in [18] of 100%.
